The values below come from ChEMBL document CHEMBL1146462, “New communesin derivatives from the fungus Penicillium sp. derived from the Mediterranean sponge Axinella verrucosa” (J Nat Prod, 2004).

In brackets after ≈: the same amount, converted by molar mass. Activity calls are given as the source filed them. The rule behind the calls is not given here. Where only a bound is given, the exact number is not on record here.

The nature of data set [1]: Antiproliferative activity against human SUP-B15 cells after 48 hrs by MTT assay. As to conditions: SUP-B15, 48 h, read-out: ED50 (the source's name). In kind it is functional. The procedure, abridged:
(§1)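 Human leukemia cell lines were tested for antiproliferative activity by MTT assay and by radioactive thymidine incorporation. Results are given as ED₅₀ in μg/mL.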

For data set [2], the system named is THP-1. Nature of the data set: Antiproliferative activity against human THP1 cells after 48 hrs by MTT assay. In kind it is functional. As to conditions: THP-1, 48 h, read-out: ED50 (the source's name). The procedure, abridged: as §1
The nature of data set [3]: Toxicity in Artemia salina. To be noted: in vivo. Type of data set: organism-based.
Data set [4] deals with U-937. The data set can be described thus: Antiproliferative activity against human U937 cells after 48 hrs by MTT assay. Type of data set: functional. As to conditions: U-937, 48 h, read-out: ED50 (the source's name). The procedure, abridged:
as §1

For data set [5], the system named is MOLT-3. Nature of the data set: Antiproliferative activity against human MOLT3 cells after 48 hrs by MTT assay. To be noted: MOLT-3, 48 h, read-out: ED50 (the source's name). In kind it is functional. The procedure, abridged:
as §1

Data set [6] deals with L-428. The data set can be described thus: Antiproliferative activity against human L428 cells after 48 hrs by MTT assay. In kind it is functional. The procedure, abridged:
as §1

Data set [7] is described as follows: Antiproliferative activity against human NAMALWA cells after 48 hrs by MTT assay. In kind it is functional. To be noted: NAMALVA, read-out: ED50 (the source's name). In outline: as §1

Consider `C/C=C/C=C/C(=O)N1CC[C@@]23c4ccccc4N[C@@H]4Nc5cccc6c5[C@@]42CCN([C@@H]13)[C@@H]6[C@H]1OC1(C)C` [COMMUNESIN C], for which the EC50 was 10.8 µg/mL (≈ 21.8 µM) in data set [1]; 13.1 µg/mL (≈ 26.5 µM) in data set [2]; 11.3 µg/mL (≈ 22.8 µM) in data set [4]; 8.6 µg/mL (≈ 17.4 µM) in data set [5]; 8.2 µg/mL (≈ 16.6 µM) in data set [7]. In data set [3], the 50% lethal concentration (LC50) is 1.96 µg/mL (≈ 3.96 µM). Besides, the outcome in data set [6] was inactive.

Consider `C/C=C/C=C/C(=O)N1CC[C@@]23c4ccccc4N[C@@H]4N(C=O)c5cccc6c5[C@@]42CCN([C@@H]13)[C@@H]6[C@H]1OC1(C)C` [COMMUNESIN D], for which the EC50 in data set [1] was determined as 9 µg/mL (≈ 17.2 µM); in data set [2], 16.2 µg/mL (≈ 31 µM); in data set [4], 13.1 µg/mL (≈ 25.1 µM); in data set [5], 9.9 µg/mL (≈ 18.9 µM); in data set [7], 14.6 µg/mL (≈ 27.9 µM). This compound came in with an LC50 in data set [3] of 0.57 µg/mL (≈ 1.09 µM). Moreover, in data set [6], the outcome was inactive.

As to `C/C=C/C=C/C(=O)N1CC[C@@]23c4ccccc4N[C@@H]4N(C)c5cccc6c5[C@@]42CCN([C@@H]13)[C@@H]6[C@H]1OC1(C)C` [COMMUNESIN B], the EC50 was 7.2 µg/mL (≈ 14.2 µM) in data set [1]; 11.4 µg/mL (≈ 22.4 µM) in data set [2]; 10.4 µg/mL (≈ 20.4 µM) in data set [4]; 8.1 µg/mL (≈ 15.9 µM) in data set [5]; over 20 µg/mL in data set [6] (L-428, 48 h, read-out: ED50 (the source's name)); 9.9 µg/mL (≈ 19.5 µM) in data set [7]. This compound also showed an LC50 in data set [3] of 0.3 µg/mL (≈ 0.59 µM).
